Non-standard residues stand in square brackets, D forms with d. Residues, ends and D or L forms follow the SMILES beside them.
Tested on: HEK-293T
Assay: Multiplex assay against HEK293T
Assay type: toxicity, cell-based
Details: human
Method in brief: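 Phenotypes for tubulin, mitochondrial mass and membrane permeability are expressed as per cents of healthy-nucleus cells. Cells were stained live at seeding with Hoechst33342, BioTracker Green Microtubule Cytoskeleton Dye, MitoTracker Red and Annexin V Alexa Fluor 680, then imaged after compound addition on a CQ1 microscope at 37°C and 5% CO2. Machine-learning gating in CellPathfinder separated Hoechst high-intensity objects from normal cells, divided normal cells by nuclear state (healthy, pyknosed, fragmented) and divided pyknosed cells into mitotic or apoptotic.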

[1] = 12 h, 1 µM, compound concentration 1 uM, replicate 1
[2] = 12 h, 1 µM, compound concentration 1 uM, replicate 2
[3] = 12 h, 10 µM, compound concentration 10 uM, replicate 1
[4] = 12 h, 10 µM, compound concentration 10 uM, replicate 2
[5] = 24 h, 1 µM, compound concentration 1 uM, replicate 1
[6] = 24 h, 1 µM, compound concentration 1 uM, replicate 2
[7] = 24 h, 10 µM, compound concentration 10 uM, replicate 1
[8] = 24 h, 10 µM, compound concentration 10 uM, replicate 2
[9] = 48 h, 1 µM, compound concentration 1 uM, replicate 1
[10] = 48 h, 1 µM, compound concentration 1 uM, replicate 2
[11] = 48 h, 10 µM, compound concentration 10 uM, replicate 1
[12] = 48 h, 10 µM, compound concentration 10 uM, replicate 2

Cc1nn(C)c2nc(NNC(=O)Nc3cc(Cl)nc(Cl)c3)cc(C(C)C)c12
Population Apoptotic (%) [1]: 27% | Population Fragmented Nuclei (%) [1]: 5% | Population Healthy Nuclei (%) [1]: 77% | Population Hoechst High Intensity Objects (%) [1]: 5% | Population Membrane Permeable-Phenotype (%) [1]: 0% | Population Mitochondria Different-Phenotype (%) [1]: 37% | Population Mitotic Cells (%) [1]: 72% | Population Normal (%) [1]: 94% | Population Pyknosed Nuclei (%) [1]: 16% | Population Tubulin-Different-Phenotype (%) [1]: 26% | Total Cell Count [1]: 467 | Population Apoptotic (%) [2]: 40% | Population Healthy Nuclei (%) [2]: 81% | Population Hoechst High Intensity Objects (%) [2]: 2% | Population Mitochondria Different-Phenotype (%) [2]: 59% | Population Mitotic Cells (%) [2]: 60% | Population Normal (%) [2]: 97% | Population Pyknosed Nuclei (%) [2]: 13% | Population Tubulin-Different-Phenotype (%) [2]: 25% | Total Cell Count [2]: 383 | Population Apoptotic (%) [3]: 55% | Population Fragmented Nuclei (%) [3]: 5% | Population Healthy Nuclei (%) [3]: 61% | Population Hoechst High Intensity Objects (%) [3]: 12% | Population Membrane Permeable-Phenotype (%) [3]: 1% | Population Mitochondria Different-Phenotype (%) [3]: 79% | Population Mitotic Cells (%) [3]: 44% | Population Normal (%) [3]: 88% | Population Pyknosed Nuclei (%) [3]: 32% | Population Tubulin-Different-Phenotype (%) [3]: 80% | Total Cell Count [3]: 300 | Population Apoptotic (%) [4]: 46% | Population Fragmented Nuclei (%) [4]: 4% | Population Healthy Nuclei (%) [4]: 74% | Population Hoechst High Intensity Objects (%) [4]: 3% | Population Mitochondria Different-Phenotype (%) [4]: 84% | Population Mitotic Cells (%) [4]: 53% | Population Normal (%) [4]: 96% | Population Pyknosed Nuclei (%) [4]: 21% | Population Tubulin-Different-Phenotype (%) [4]: 75% | Total Cell Count [4]: 396 | Population Apoptotic (%) [5]: 31% | Population Fragmented Nuclei (%) [5]: 9% | Population Healthy Nuclei (%) [5]: 78% | Population Hoechst High Intensity Objects (%) [5]: 3% | Population Membrane Permeable-Phenotype (%) [5]: 0% | Population Mitochondria Different-Phenotype (%) [5]: 27% | Population Mitotic Cells (%) [5]: 68% | Population Normal (%) [5]: 96% | Population Pyknosed Nuclei (%) [5]: 11% | Population Tubulin-Different-Phenotype (%) [5]: 20% | Total Cell Count [5]: 608 | Population Fragmented Nuclei (%) [6]: 6% | Population Healthy Nuclei (%) [6]: 82% | Population Hoechst High Intensity Objects (%) [6]: 1% | Population Mitochondria Different-Phenotype (%) [6]: 37% | Population Normal (%) [6]: 98% | Population Tubulin-Different-Phenotype (%) [6]: 19% | Total Cell Count [6]: 512 | Population Apoptotic (%) [7]: 59% | Population Fragmented Nuclei (%) [7]: 10% | Population Healthy Nuclei (%) [7]: 66% | Population Hoechst High Intensity Objects (%) [7]: 5% | Population Membrane Permeable-Phenotype (%) [7]: 0% | Population Mitochondria Different-Phenotype (%) [7]: 78% | Population Mitotic Cells (%) [7]: 40% | Population Normal (%) [7]: 94% | Population Pyknosed Nuclei (%) [7]: 22% | Population Tubulin-Different-Phenotype (%) [7]: 74% | Total Cell Count [7]: 321 | Population Apoptotic (%) [8]: 55% | Population Fragmented Nuclei (%) [8]: 5% | Population Healthy Nuclei (%) [8]: 78% | Population Mitochondria Different-Phenotype (%) [8]: 80% | Population Mitotic Cells (%) [8]: 44% | Population Normal (%) [8]: 95% | Population Pyknosed Nuclei (%) [8]: 16% | Population Tubulin-Different-Phenotype (%) [8]: 69% | Total Cell Count [8]: 440 | Population Apoptotic (%) [9]: 27% | Population Fragmented Nuclei (%) [9]: 12% | Population Healthy Nuclei (%) [9]: 78% | Population Hoechst High Intensity Objects (%) [9]: 3% | Population Membrane Permeable-Phenotype (%) [9]: 1% | Population Mitochondria Different-Phenotype (%) [9]: 17% | Population Mitotic Cells (%) [9]: 72% | Population Normal (%) [9]: 96% | Population Pyknosed Nuclei (%) [9]: 9% | Population Tubulin-Different-Phenotype (%) [9]: 16% | Total Cell Count [9]: 912 | Population Apoptotic (%) [10]: 18% | Population Fragmented Nuclei (%) [10]: 13% | Population Healthy Nuclei (%) [10]: 81% | Population Hoechst High Intensity Objects (%) [10]: 2% | Population Mitochondria Different-Phenotype (%) [10]: 25% | Population Mitotic Cells (%) [10]: 81% | Population Normal (%) [10]: 97% | Population Pyknosed Nuclei (%) [10]: 5% | Population Tubulin-Different-Phenotype (%) [10]: 19% | Total Cell Count [10]: 748 | Population Apoptotic (%) [11]: 62% | Population Fragmented Nuclei (%) [11]: 9% | Population Healthy Nuclei (%) [11]: 72% | Population Hoechst High Intensity Objects (%) [11]: 3% | Population Membrane Permeable-Phenotype (%) [11]: 0% | Population Mitochondria Different-Phenotype (%) [11]: 82% | Population Mitotic Cells (%) [11]: 37% | Population Normal (%) [11]: 96% | Population Pyknosed Nuclei (%) [11]: 18% | Population Tubulin-Different-Phenotype (%) [11]: 78% | Total Cell Count [11]: 387 | Population Apoptotic (%) [12]: 45% | Population Healthy Nuclei (%) [12]: 79% | Population Hoechst High Intensity Objects (%) [12]: 4% | Population Mitochondria Different-Phenotype (%) [12]: 71% | Population Mitotic Cells (%) [12]: 55% | Population Normal (%) [12]: 95% | Population Pyknosed Nuclei (%) [12]: 10% | Population Tubulin-Different-Phenotype (%) [12]: 63% | Total Cell Count [12]: 593

CC(C)C[C@@H]1NC(=O)[C@@H](C(C)C)NC(=O)[C@@H]2CCCN2C(=O)[C@@H](CC(=O)O)NC(=O)[C@@H](Cc2c[nH]c3ccccc23)NC1=O [BQ-123] (cyclo(L[dW][dD]P[dV]))
Population Apoptotic (%) [1]: 46% | Population Fragmented Nuclei (%) [1]: 7% | Population Healthy Nuclei (%) [1]: 80% | Population Hoechst High Intensity Objects (%) [1]: 4% | Population Membrane Permeable-Phenotype (%) [1]: 0% | Population Mitochondria Different-Phenotype (%) [1]: 39% | Population Mitotic Cells (%) [1]: 53% | Population Normal (%) [1]: 95% | Population Pyknosed Nuclei (%) [1]: 11% | Population Tubulin-Different-Phenotype (%) [1]: 32% | Total Cell Count [1]: 376 | Population Fragmented Nuclei (%) [2]: 5% | Population Healthy Nuclei (%) [2]: 82% | Population Hoechst High Intensity Objects (%) [2]: 7% | Population Mitochondria Different-Phenotype (%) [2]: 59% | Population Normal (%) [2]: 92% | Population Tubulin-Different-Phenotype (%) [2]: 19% | Total Cell Count [2]: 392 | Population Apoptotic (%) [3]: 30% | Population Fragmented Nuclei (%) [3]: 7% | Population Healthy Nuclei (%) [3]: 78% | Population Hoechst High Intensity Objects (%) [3]: 7% | Population Membrane Permeable-Phenotype (%) [3]: 0% | Population Mitochondria Different-Phenotype (%) [3]: 48% | Population Mitotic Cells (%) [3]: 69% | Population Normal (%) [3]: 92% | Population Pyknosed Nuclei (%) [3]: 14% | Population Tubulin-Different-Phenotype (%) [3]: 31% | Total Cell Count [3]: 387 | Population Apoptotic (%) [4]: 71% | Population Fragmented Nuclei (%) [4]: 5% | Population Hoechst High Intensity Objects (%) [4]: 11% | Population Mitochondria Different-Phenotype (%) [4]: 65% | Population Mitotic Cells (%) [4]: 28% | Population Normal (%) [4]: 88% | Population Pyknosed Nuclei (%) [4]: 16% | Population Tubulin-Different-Phenotype (%) [4]: 22% | Total Cell Count [4]: 265 | Population Apoptotic (%) [5]: 26% | Population Fragmented Nuclei (%) [5]: 10% | Population Healthy Nuclei (%) [5]: 79% | Population Hoechst High Intensity Objects (%) [5]: 3% | Population Membrane Permeable-Phenotype (%) [5]: 0% | Population Mitochondria Different-Phenotype (%) [5]: 27% | Population Mitotic Cells (%) [5]: 73% | Population Normal (%) [5]: 96% | Population Pyknosed Nuclei (%) [5]: 9% | Population Tubulin-Different-Phenotype (%) [5]: 21% | Total Cell Count [5]: 497 | Population Apoptotic (%) [6]: 40% | Population Fragmented Nuclei (%) [6]: 7% | Population Healthy Nuclei (%) [6]: 82% | Population Hoechst High Intensity Objects (%) [6]: 5% | Population Mitochondria Different-Phenotype (%) [6]: 35% | Population Mitotic Cells (%) [6]: 59% | Population Normal (%) [6]: 94% | Population Tubulin-Different-Phenotype (%) [6]: 14% | Total Cell Count [6]: 538 | Population Apoptotic (%) [7]: 25% | Population Fragmented Nuclei (%) [7]: 11% | Population Healthy Nuclei (%) [7]: 77% | Population Hoechst High Intensity Objects (%) [7]: 6% | Population Membrane Permeable-Phenotype (%) [7]: 0% | Population Mitochondria Different-Phenotype (%) [7]: 31% | Population Mitotic Cells (%) [7]: 75% | Population Normal (%) [7]: 93% | Population Pyknosed Nuclei (%) [7]: 11% | Population Tubulin-Different-Phenotype (%) [7]: 24% | Total Cell Count [7]: 511 | Population Apoptotic (%) [8]: 57% | Population Fragmented Nuclei (%) [8]: 8% | Population Healthy Nuclei (%) [8]: 78% | Population Hoechst High Intensity Objects (%) [8]: 7% | Population Mitochondria Different-Phenotype (%) [8]: 50% | Population Mitotic Cells (%) [8]: 42% | Population Normal (%) [8]: 92% | Population Pyknosed Nuclei (%) [8]: 12% | Population Tubulin-Different-Phenotype (%) [8]: 18% | Total Cell Count [8]: 302 | Population Apoptotic (%) [9]: 21% | Population Fragmented Nuclei (%) [9]: 11% | Population Healthy Nuclei (%) [9]: 79% | Population Hoechst High Intensity Objects (%) [9]: 3% | Population Membrane Permeable-Phenotype (%) [9]: 0% | Population Mitochondria Different-Phenotype (%) [9]: 22% | Population Mitotic Cells (%) [9]: 78% | Population Normal (%) [9]: 96% | Population Pyknosed Nuclei (%) [9]: 9% | Population Tubulin-Different-Phenotype (%) [9]: 15% | Total Cell Count [9]: 719 | Population Apoptotic (%) [10]: 24% | Population Healthy Nuclei (%) [10]: 81% | Population Hoechst High Intensity Objects (%) [10]: 5% | Population Membrane Permeable-Phenotype (%) [10]: 1% | Population Mitochondria Different-Phenotype (%) [10]: 18% | Population Mitotic Cells (%) [10]: 75% | Population Normal (%) [10]: 94% | Population Pyknosed Nuclei (%) [10]: 7% | Population Tubulin-Different-Phenotype (%) [10]: 10% | Total Cell Count [10]: 777 | Population Apoptotic (%) [11]: 25% | Population Fragmented Nuclei (%) [11]: 16% | Population Healthy Nuclei (%) [11]: 77% | Population Hoechst High Intensity Objects (%) [11]: 3% | Population Membrane Permeable-Phenotype (%) [11]: 1% | Population Mitochondria Different-Phenotype (%) [11]: 21% | Population Mitotic Cells (%) [11]: 75% | Population Normal (%) [11]: 96% | Population Pyknosed Nuclei (%) [11]: 6% | Population Tubulin-Different-Phenotype (%) [11]: 15% | Total Cell Count [11]: 756 | Population Apoptotic (%) [12]: 40% | Population Fragmented Nuclei (%) [12]: 11% | Population Healthy Nuclei (%) [12]: 80% | Population Membrane Permeable-Phenotype (%) [12]: 0% | Population Mitochondria Different-Phenotype (%) [12]: 29% | Population Mitotic Cells (%) [12]: 59% | Population Pyknosed Nuclei (%) [12]: 8% | Population Tubulin-Different-Phenotype (%) [12]: 16% | Total Cell Count [12]: 477

Reference: ChEMBL document CHEMBL5058577, “EUbOPEN Chemogenomics Library 2 (Multiplex)” (2022)
